A selection: hits, their analogues and other compounds. The true share with any hit is near 1.4%.
NRP1-CendR mod: NRP-1/CendR interaction modulation | O14786 | FAM-RPARPAR peptide binding to NRP-1, fluorescence polarization | inhibition, % at 25 µM | actives 0.85% (n = 360,000);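 active = inhibition or corrected inhibition above about 18%, plus a signal ratio from 0.5 to 1.5, limit read from the data, passing the limit was not always enough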
Target sequence (O14786 whole entry, looked up): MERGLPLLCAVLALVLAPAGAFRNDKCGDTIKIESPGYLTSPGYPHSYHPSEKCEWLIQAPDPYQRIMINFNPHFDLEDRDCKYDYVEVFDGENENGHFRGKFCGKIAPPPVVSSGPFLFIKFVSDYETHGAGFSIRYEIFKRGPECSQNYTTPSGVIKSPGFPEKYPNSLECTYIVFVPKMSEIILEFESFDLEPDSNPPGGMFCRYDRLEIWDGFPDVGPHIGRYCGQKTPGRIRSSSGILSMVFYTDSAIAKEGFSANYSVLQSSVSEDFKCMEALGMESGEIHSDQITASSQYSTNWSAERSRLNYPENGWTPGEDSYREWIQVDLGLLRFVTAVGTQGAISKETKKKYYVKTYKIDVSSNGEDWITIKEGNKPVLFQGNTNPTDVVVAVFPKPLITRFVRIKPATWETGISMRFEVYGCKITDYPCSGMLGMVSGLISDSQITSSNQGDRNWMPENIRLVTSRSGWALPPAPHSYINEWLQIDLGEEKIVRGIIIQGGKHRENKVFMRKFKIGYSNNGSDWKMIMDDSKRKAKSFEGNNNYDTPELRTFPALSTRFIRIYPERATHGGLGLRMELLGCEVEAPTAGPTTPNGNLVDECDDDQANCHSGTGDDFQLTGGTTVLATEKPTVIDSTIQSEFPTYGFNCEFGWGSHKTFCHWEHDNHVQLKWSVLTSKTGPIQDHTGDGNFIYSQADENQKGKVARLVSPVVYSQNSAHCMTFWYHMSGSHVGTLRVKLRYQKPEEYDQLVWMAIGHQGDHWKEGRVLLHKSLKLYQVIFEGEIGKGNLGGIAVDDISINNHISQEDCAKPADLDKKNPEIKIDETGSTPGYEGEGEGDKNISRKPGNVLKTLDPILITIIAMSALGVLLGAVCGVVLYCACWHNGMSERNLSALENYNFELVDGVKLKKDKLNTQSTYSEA
SKN-1 inh: blocks SKN-1 activity in C. elegans | inhibition, % at 21.8 µM | actives 0.49% (n = 360,000) | AID 624304 | C. elegans VP596 Pgst-4::GFP/RFP ratio, acrylamide-induced, 24 h;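 active = interference check ratio from 0.5 to 1.5 plus GFP to RFP signal ratio inhibition reaching or exceeding a fixed threshold, cut at about 30% in these data, passing the limit was not always enough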
MT1-MMP act inh: inhibitors of human MT1-MMP activation; HT1080 RFP-PRO-GFP cells, GFP/RFP ratio fluorescence, overnight; percent of plate control window, DMSO zero; GFP/RFP ratio change, % at 20 µM; actives 0.061% (n = 360,000);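 active = GFP/RFP ratio change of at least 30% with cell ATP level not reduced by more than half and red fluorescence within 50% of control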
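Assay system: HT1080 RFP-PRO-GFP cells. Benchmarks: DMSO vehicle wells and RFP-L50D-GFP reporter cell wells. Times: overnight cell settling, then overnight compound exposure, 37 °C, 5% CO2. Compound: 20 µM single dose, 1% DMSO. Read-out basis: GFP/RFP fluorescence ratio.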
hiPSC survival: hiPSC single-cell survival enhancement; survival enhancement, % at 20 µM; actives 0.044% (n = 360,000); ATPlite luminescence; 100% = ROCK inhibitor wells, 0% = DMSO; AID 602274; in the data active = survival enhancement above about 18%;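 note: cells exposed to compounds for 16 hours before the ATP read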
Starred values were filed as active, the others as inactive.

For O=C(Cn1cc([N+](=O)[O-])ccc1=O)Nc1ccc2c(c1)OCO2 the results were NRP1-CendR mod 13, SKN-1 inh -7, MT1-MMP act inh -2 and hiPSC survival -1.
Screening Cc1ccc(CC(=O)NNC(=O)c2cccs2)cc1C returned NRP1-CendR mod -8, SKN-1 inh 10, MT1-MMP act inh -1 and hiPSC survival 1.
`Cc1c(N2C(=O)/C(=C\c3ccc(N(C)C)cc3)N(C)C2=S)c(=O)n(-c2ccccc2)n1C` gave NRP1-CendR mod -211, SKN-1 inh 64*, MT1-MMP act inh -68 and hiPSC survival 0.
`c1ccc(CCNc2ncnc3c2cnn3-c2ccccc2)cc1` gave NRP1-CendR mod 6, SKN-1 inh 35*, MT1-MMP act inh 5 and hiPSC survival 0.
`O=C(CN1C(=O)CCS(=O)(=O)c2ccccc21)NCc1ccccc1` gave NRP1-CendR mod 4, SKN-1 inh 37*, MT1-MMP act inh 3 and hiPSC survival 3.
For COc1ccc(N2CCN(Cc3nc(N)nc(Nc4ccc(C)c(Cl)c4)n3)CC2)cc1 the results were NRP1-CendR mod -2, SKN-1 inh 36*, MT1-MMP act inh -12 and hiPSC survival -2.
`COc1ccc(S(=O)(=O)Nc2c(O)c3ccccc3oc2=O)cc1` gave NRP1-CendR mod -6, SKN-1 inh 0, MT1-MMP act inh 2 and hiPSC survival 1.
Screening Cc1cc(C)cc(NC2=NCC(=O)N2Cc2ccccc2)c1 returned NRP1-CendR mod 35*, SKN-1 inh 15, MT1-MMP act inh 3 and hiPSC survival 5.
Screening CCCOc1ccc(N2C(=O)CC(N3CCN(CCN=CC4C(=O)CC(C)(C)CC4=O)CC3)C2=O)cc1 (stereo not drawn) returned NRP1-CendR mod 25*, SKN-1 inh 2, MT1-MMP act inh -1 and hiPSC survival 0.
For CCCCOC(=O)Nc1ccc(C(N)=O)cc1 the results were NRP1-CendR mod 10, SKN-1 inh 18, MT1-MMP act inh 2 and hiPSC survival 0.
CCN(CC)S(=O)(=O)c1ccc(N2CCc3ccccc3C2)nc1 was read as NRP1-CendR mod -11, SKN-1 inh -9, MT1-MMP act inh 0 and hiPSC survival -1.
`CCOc1cnn(Cc2ccccc2)c(=O)c1SCc1ccccc1` gave NRP1-CendR mod 28*, SKN-1 inh -1, MT1-MMP act inh -1 and hiPSC survival -1.
`O=C1NC(=S)S/C1=C\c1cc(Cl)ccc1Cl` gave NRP1-CendR mod -99, SKN-1 inh -13, MT1-MMP act inh 9 and hiPSC survival 0.
For CCN1CCN(CCCNC(=O)c2ccc(NC(=O)C3=CSCCO3)cc2)CC1 the results were NRP1-CendR mod 15, SKN-1 inh 13, MT1-MMP act inh -7 and hiPSC survival 0.
`Cc1cc(NC(=O)c2c(-c3c(F)cccc3Cl)noc2C)no1` gave NRP1-CendR mod -7, SKN-1 inh 6, MT1-MMP act inh -1 and hiPSC survival 0.
COc1ccc(CN(C)CCCn2cnc3c(OC)ncnc32)cc1OC was read as NRP1-CendR mod 4, SKN-1 inh -11, MT1-MMP act inh 1 and hiPSC survival 25*.
Screening COc1ccc(CCC(=O)N2CCCc3ccccc32)cc1 returned NRP1-CendR mod 28*, SKN-1 inh -5, MT1-MMP act inh -2 and hiPSC survival 1.
`CSc1ccc(CN2CCN(Cc3ccc([N+](=O)[O-])cc3)CC2)cc1` gave NRP1-CendR mod -2, SKN-1 inh -2, MT1-MMP act inh -6 and hiPSC survival -1.
CCOC(=O)C(=O)/C(=C\N(C)C)c1onc(-c2c(F)cccc2Cl)c1C(=O)OC was read as NRP1-CendR mod 6, SKN-1 inh -17, MT1-MMP act inh 5 and hiPSC survival 20*.
For C=CCSc1cc(C)nc2c(-c3ccccc3)cnn12 the results were NRP1-CendR mod -7, SKN-1 inh 0, MT1-MMP act inh 2 and hiPSC survival 0.
`Cc1cc(N2CCOCC2)n2nc(C)c(-c3ccccc3)c2n1` gave NRP1-CendR mod 7, SKN-1 inh 4, MT1-MMP act inh 4 and hiPSC survival -1.
`O=C(Cc1ccccc1)N1CCN=C1SCc1ccc([N+](=O)[O-])cc1` gave NRP1-CendR mod -10, SKN-1 inh 3, MT1-MMP act inh -1 and hiPSC survival 1.
For CNc1cc(=O)n(C)c(=O)n1-c1ccccc1 the results were NRP1-CendR mod 0, SKN-1 inh 3, MT1-MMP act inh -3 and hiPSC survival 1.
Screening COc1ccc(-c2cn(CCC(=O)O)c(-c3ccc(Cl)nc3)n2)cc1 returned NRP1-CendR mod 2, SKN-1 inh 6, MT1-MMP act inh 1 and hiPSC survival -1.
`COc1ccc(/C=C/C(=O)c2nc3ccccc3n2CC(=O)c2ccc(OC)cc2)cc1` gave NRP1-CendR mod 2, SKN-1 inh 44*, MT1-MMP act inh -2 and hiPSC survival -2.
`O=C(Cc1ccc(S(=O)(=O)N2CCCC2)s1)Nc1nc2c(s1)CCCC2` gave NRP1-CendR mod -48, SKN-1 inh -18, MT1-MMP act inh -21 and hiPSC survival 0.
`Cc1ccc(NC(=O)COC(=O)C2(C)CC2(Cl)Cl)cc1S(=O)(=O)N1CCOCC1` (stereo not drawn) gave NRP1-CendR mod -6, SKN-1 inh 41*, MT1-MMP act inh 3 and hiPSC survival 0.
For CCN(CC)C(=O)c1sc(NC(=O)Cc2ccc(OC)cc2)c(C#N)c1C the results were NRP1-CendR mod 2, SKN-1 inh 45*, MT1-MMP act inh -1 and hiPSC survival 11.
COc1cc(/C=C2/SC(=O)N(Cc3ccccc3Cl)C2=O)ccc1OCc1ccncc1 was read as NRP1-CendR mod 21*, SKN-1 inh 3, MT1-MMP act inh -54 and hiPSC survival 6.
Screening COc1ccc2c(c1)[n+](=O)c(C(C)=O)c(C)n2[O-] returned NRP1-CendR mod -1, SKN-1 inh -7, MT1-MMP act inh 4 and hiPSC survival -4.
Screening O=C(COC(=O)C12CC3CC(CC(C3)C1)C2)Nc1nc2c(F)c(F)c(F)cc2s1 returned NRP1-CendR mod 31*, SKN-1 inh -4, MT1-MMP act inh -3 and hiPSC survival 3.
Screening CC[C@@H](C)CN1C(=O)N[C@@H](CCc2ccccc2)C(C(C)=O)=C1C returned NRP1-CendR mod 28*, SKN-1 inh 10, MT1-MMP act inh 2 and hiPSC survival 2.
